Only some compounds are listed: those with a hit (about 5.7% of all), similar ones and a draw of the others.
T cruzi repl – inhibitors of intracellular T. cruzi growth, primary screen, luminescence, NIH3T3 host cells | inhibition, % (test concentration not listed) | 300,000 tested, 1.4% active | T. cruzi beta-gal in NIH3T3, 90 h;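 active = mean inhibition across valid replicates above about 55%, limit read from the data; inconclusive = mean below that limit but half or more replicates reach it; inactive = mean below it, under half of replicates reach it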;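 note: signal also drops with host cell toxicity which is not excluded here; 0% = plate median of DMSO wells and 100% = zero luminescence signal; higher percent means less beta-gal luminescence so fewer parasites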
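Material: NIH/3T3 host cells with β-galactosidase reporter T. cruzi; Input: 5,000 host fibroblasts per well; Medium: DMEM, 2% fetal bovine serum; Compound: 50 nL DMSO compound solution per well; Schedule: 3 h host attachment, then at least 90 h co-culture; Detection: luminescent β-galactosidase signal after 60 min lysis.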
Beta apoptosis – inhibitors of cytokine-induced beta cell apoptosis, primary screen, luminescence | INS-1E cytokine-induced death, ATP luminescence, 48 h; percent of positive-control rescue, neutral wells zero | protection from apoptosis, % (concentration not given with the values) | 300,000 tested, 0.8% active;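 active = Every replicate reaches about 75%, or at least half do and their mean reaches it too, limit read from the data; inconclusive = At least half of replicates reach the limit but their mean does not; inactive = Under half of replicates reach the limit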;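 note: 0% = cytokine-treated negative control wells and 100% = positive control rescue; higher means more ATP so stronger rescue from cytokine killing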
CSC inhib – cancer stem cell viability inhibitors, primary screen, luminescence | AID 2717, 2010 | inhibition, % at 7.5 µM | 300,000 tested, 1.1% active | cancer stem cell-like cells viability; in the data active = inhibition above about 75%; inconclusive = no clear call, values can overlap the other calls; tested in HMLE shEcad cells
SKKanGAS inh – S. pyogenes SKKanGAS growth inhibitors in kanamycin, primary screen, streptokinase expression inhibitor project, SKKanGAS strain, BacTiter-Glo luminescence | inhibition, % at 7.5 µM | 300,000 tested, 1.3% active | 6 h | AID 1662, 2009;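 active = mean replicate score, as percent of positive control median, at least 50; inconclusive = mean below 50 but one replicate at or above 50; inactive = mean and every replicate below 50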;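 note: strain carries kanamycin resistance gene driven by streptokinase promoter and grows in 40 µg/ml kanamycin; loss of luminescence reflects streptokinase promoter inhibition or plain growth inhibition; 0% = median of DMSO wells and 100% = positive control at its reference dose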
Calb FLC – C. albicans growth inhibition with fluconazole, primary screen, CaCi-2 strain, Alamar Blue fluorescence | C. albicans CaCi-2 + fluconazole, 48 h | growth inhibition, % (no concentration beside the values) | 300,000 tested, 0.57% active | AID 1979, 2009;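 active = growth inhibition above about 58% in most replicates, limit read from the data, passing the limit was not always enough; inconclusive = exactly half the replicates above a set limit; inactive = most replicates below a set limit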;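 note: all wells also contain fluconazole at 8 µg/ml as a sub-toxic cotreatment; 0% = median of DMSO wells and 100% = median of geldanamycin control wells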
Mdm2 MdmX PPI – inhibitors of human Mdm2-MdmX association, primary screen, cell-based, luminescence, split luciferase, SaOS-2, uHTS. Protein Mdm4 (Homo sapiens) + E3 ubiquitin-protein ligase Mdm2 (Homo sapiens), …. SaOS-2 split-luciferase Mdm2/MdmX complementation. inhibition, % at 8 µM. 330,000 tested, 3% active;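 active = inhibition of at least 50% at 8 µM in the primary screen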
Target sequence (O15151 whole entry, looked up): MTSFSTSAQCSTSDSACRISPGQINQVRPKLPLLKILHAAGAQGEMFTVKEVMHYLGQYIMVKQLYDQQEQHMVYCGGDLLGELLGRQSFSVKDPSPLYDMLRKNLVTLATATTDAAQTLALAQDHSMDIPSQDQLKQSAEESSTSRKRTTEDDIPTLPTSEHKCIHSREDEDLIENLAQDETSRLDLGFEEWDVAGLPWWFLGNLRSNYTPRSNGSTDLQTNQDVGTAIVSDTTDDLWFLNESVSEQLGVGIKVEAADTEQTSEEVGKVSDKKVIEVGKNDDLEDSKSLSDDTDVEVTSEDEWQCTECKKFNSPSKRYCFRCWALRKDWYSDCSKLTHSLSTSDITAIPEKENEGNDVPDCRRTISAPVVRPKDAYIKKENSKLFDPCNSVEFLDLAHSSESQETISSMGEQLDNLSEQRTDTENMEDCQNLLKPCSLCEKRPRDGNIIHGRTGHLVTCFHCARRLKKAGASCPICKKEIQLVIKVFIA
Target sequence (Q00987 whole entry, looked up): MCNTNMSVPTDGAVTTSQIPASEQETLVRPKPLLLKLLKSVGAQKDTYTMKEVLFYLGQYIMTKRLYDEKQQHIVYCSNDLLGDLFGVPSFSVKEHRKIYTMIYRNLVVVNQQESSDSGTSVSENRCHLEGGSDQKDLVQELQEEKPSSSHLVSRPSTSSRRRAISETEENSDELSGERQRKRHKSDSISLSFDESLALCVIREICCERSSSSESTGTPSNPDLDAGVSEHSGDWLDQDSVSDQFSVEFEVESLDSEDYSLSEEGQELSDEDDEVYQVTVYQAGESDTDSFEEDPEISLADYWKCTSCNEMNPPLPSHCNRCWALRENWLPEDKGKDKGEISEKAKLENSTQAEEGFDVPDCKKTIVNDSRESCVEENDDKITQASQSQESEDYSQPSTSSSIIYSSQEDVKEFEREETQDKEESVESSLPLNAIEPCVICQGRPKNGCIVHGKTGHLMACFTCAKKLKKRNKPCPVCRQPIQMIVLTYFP
Mdm2-MdmX conf – Mdm2-MdmX complex disruptors, retested hits, confirmation, luminescence, single concentration; shares compounds with Mdm2 MdmX PPI; Mdm2-MdmX binding, luminescent assay; inhibition, % at 8 µM; 10,000 tested, 55% active; AID 489028, 2010; in the data active = inhibition above about 40%
Full FLuc ctr – full-length luciferase signal inhibition, confirmation, counter-screen for Mdm2/MdmX interaction inhibitor project, cell-based, single concentration, SaOS-2; 6,200 tested, 77% active; SaOS-2 full-length luciferase counterscreen, luminescence; AID 504607, 2011; shares compounds with Mdm2 MdmX PPI; inhibition, % at 8 µM;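 active = mean inhibition at 8 µM reaching about 37%, which flags the compound as non-specific, limit read from the data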;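 note: p53-null SaOS-2 cells with luciferase driven by a doxycycline-inducible promoter; compound on cells about two nights before reading with doxycycline added after day one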
Starred values were filed as active, the others as inactive; ? = inconclusive; nt = no result given.

SMILES	T cruzi repl	Beta apoptosis	CSC inhib	SKKanGAS inh	Calb FLC	Mdm2 MdmX PPI	Mdm2-MdmX conf	Full FLuc ctr
Cc1ccc(C)c(S(=O)(=O)N2CCN(CC(=O)NC(C)c3ccccc3)CC2)c1 (stereo not drawn)	nt	2.2	nt	nt	nt	-21.5	nt	nt
CCCN1C/C(=C/c2ccc3c(c2)OCO3)C(=O)/C(=C/c2ccc3c(c2)OCO3)C1	-1.9	-3.2	87.4*	0.5	-31.0	98.7*	36.1	68.5*
O=C(c1ccc(Cl)cc1)N1CCCCC(Sc2nnc(-c3ccc4c(c3)OCO4)o2)C1=O (stereo not drawn)	-1.9	-2.6	8.4	3.2	8.4	83.9*	82.3*	49.6*
CC(=O)NNc1nc(-c2ccccc2)cs1	4.3	-2.5	0.9	23.2	3.3	7.2	nt	nt
CC1(C)CCN2CCC(C)(C)c3c(O)ccc1c32	50.2	110.7*	131.3*	24.2	?	91.5*	83.0*	40.4*
N#CCC(=O)N/N=C/c1cn(Cc2cccc3ccccc23)c2ccccc12	-28.6	31.0	57.5	32.9	5.8	65.8*	63.5*	54.6*
COc1ccc(Nc2ncnc3ccccc23)c(OC)c1	-11.2	-8.4	-9.5	-5.2	8.6	9.4	nt	nt
CCOC(=O)c1ccc(Nc2c(OCC)c(=O)c2=O)cc1	-19.4	-5.2	-4.7	4.6	-18.5	26.3	nt	nt
CCc1cc2c3c(c1)C1(C(=O)N3C(C)(C)CC2C)C(C#N)=C(N)N2C(=C1C#N)Nc1ccccc12 (stereo not drawn)	19.5	-0.5	17.4	35.5	-6.6	32.3	nt	nt
N=C1/C(=C\c2ccc(-c3cc(Cl)cc(Cl)c3)o2)C(=O)N=C2SC=C(c3ccccc3)N12	-8.1	1.5	32.5	6.0	-2.5	6.6	nt	nt
O=C1CN(C(=O)c2cccc(Br)c2)c2ccccc2N1	-13.0	1.2	34.7	7.1	8.2	53.0*	61.5*	51.6*
Cc1cc(C)c(NC(=O)CSc2nc3ccc(NC(=O)CSc4nnnn4Cc4ccccc4)cc3s2)c(C)c1	20.1	2.3	-2.5	10.0	-6.2	36.5	nt	nt
COC(=O)C1=C(C)N(CCCC(=O)O)C(=O)NC1c1ccccc1Cl (stereo not drawn)	2.4	-5.2	-4.5	1.3	0.4	12.2	nt	nt
O=C(NCc1ccc2c(c1)OCO2)c1nc(S(=O)(=O)Cc2ccccc2)ncc1Cl	-12.1	nt	nt	-3.3	7.8	63.0*	44.9*	13.8
CCOc1cc(/C=C(\C#N)C(=O)Nc2ccccc2C(=O)O)ccc1OC(=O)c1ccc(C)cc1	-3.5	-4.4	-4.2	9.4	18.8	nt	nt	nt
C#CCOCCOCCOCCNc1nc(N2CCN(C(=O)CCCCCCCCCCNC(=O)[C@@H](CCC(=O)O)n3cc(CCCCCN)nn3)CC2)nc(N2CCN(C(=O)CCCCCCCCCCNC(=O)[C@H]([C@@H](C)CC)n3cc(CCCCCN)nn3)CC2)n1	nt	1.2	14.5	nt	nt	-12.3	nt	nt
Cc1ccc(S(=O)(=O)N2CCCCC2)cc1C(=O)N1CCCCCC1	nt	-5.6	-14.5	nt	nt	-24.4	nt	nt
CCCCNc1c(-c2cccc(-c3ccc(OC)cc3)c2)nc2cc(C)ccn12	nt	55.6	nt	nt	nt	91.5*	-0.7	nt
O=C(NCCSc1ccc(Br)cc1)c1ccc2nc[nH]c2c1	-3.5	-5.9	2.4	-25.2	7.7	-10.3	nt	nt
O=C(c1ccc(Cl)cc1)c1cc([N+](=O)[O-])ccc1N1CCOCC1	13.1	32.2	52.1	3.1	?	64.6*	51.7*	80.6*
COc1ccc(OC)c(S(=O)(=O)Nc2ccc(-c3ccc4nncn4n3)cc2)c1	8.9	-9.4	44.0	11.5	1.0	30.5	nt	nt
Cc1ccc(N/N=C2\CC(=O)c3ccccc32)cc1Cl	3.4	31.2	76.8*	24.6	-3.3	57.9*	6.1	nt
Cc1cc(Cl)ccc1OCC(=O)NNC(=O)c1ccco1	0.3	-5.9	7.5	-2.4	6.2	-2.0	nt	nt
CCOC(=O)c1[nH]c2ccc(F)cc2c1NC(=O)CN1CCN(C/C=C/c2ccccc2)CC1	50.7	-2.3	38.1	31.7	-1.6	56.6*	21.8	nt
Cc1ccc(NS(=O)(=O)c2ccc(C(=O)NCCCN3CCCC3=O)cc2)cc1	-5.3	0.5	-9.8	-0.3	nt	12.5	nt	nt
SMILES	T cruzi repl	Beta apoptosis	CSC inhib	SKKanGAS inh	Calb FLC	Mdm2 MdmX PPI	Mdm2-MdmX conf	Full FLuc ctr
O=C(Nc1cccc(Cl)c1)Nc1csc([N+](=O)[O-])c1	63.8*	126.2*	?	51.1*	-1.5	89.5*	87.3*	39.4*
OCCCNc1cc(-c2ccnc(Nc3cccc(Cl)c3)n2)ccn1	50.0	-35.7	-10.2	-3.8	114.1*	100.3*	99.6*	50.5*
C[C@@H]1CN([C@@H](C)CO)C(=O)Cc2cc(NC(=O)Nc3ccc(F)cc3)ccc2O[C@@H]1CN(C)Cc1ccc(Cl)c(Cl)c1	nt	66.0	nt	nt	nt	100.5*	63.2*	56.2*
CC(C)C(CCNCc1ccccn1)c1ccc(Cl)cc1 (stereo not drawn)	-5.8	2.6	-2.1	0.5	2.3	18.4	nt	nt
CCOC(=O)C1CCN(S(=O)(=O)c2c(Cl)ccc3nonc23)CC1	64.1*	47.7	1.8	-10.3	1.0	100.4*	97.7*	0.8
CCCc1cc(=O)n2[nH]cc(-c3ccc(Cl)cc3)c2n1	-61.6	79.9*	94.9*	84.8*	-1.3	55.1*	53.1*	17.5
COc1ccc(-c2oc(NC(=O)CSc3nncn3C)c(C#N)c2-c2ccc(OC)cc2)cc1	-0.5	2.3	-0.3	36.7	0.0	62.6*	54.2*	69.7*
CCN1C(=O)/C(=C/c2nc3ccccc3c(=O)n2-c2ccccc2)c2ccccc21	45.3	23.2	22.2	10.8	5.9	83.3*	49.1*	57.4*
COC(=O)Nc1nc(C)c(C(=O)c2ccccc2)s1	0.2	8.0	-2.0	3.8	21.5	28.5	nt	nt
O=S(=O)(c1ccccc1)c1cnc(-c2ccccc2)nc1N1CCCC1	21.1	11.4	5.6	15.5	0.7	2.1	nt	nt
CCOC(=O)CN(C)Cc1cn[nH]c1-c1ccc2cc(OC)ccc2c1	-5.9	nt	-1.5	11.3	-2.2	17.7	nt	nt
Cc1cccc2c1-c1sc(C(=O)NCCCN3CCC(C)CC3)cc1CO2	9.7	3.8	16.0	4.6	-0.4	57.4*	15.2	nt
Cc1ccnc(NC(=O)CSc2nnc3c(n2)[nH]c2ccccc23)c1	-16.9	-19.0	17.7	-1.5	20.9	55.1*	56.0*	98.9*
CC(=O)O[C@H]1C(=O)[C@@]2(C)[C@H]([C@H](OC(=O)c3ccccc3)[C@]3(O)C[C@H](OC(=O)[C@H](O)C(NC(=O)c4ccccc4)c4ccccc4)C(C)=C1C3(C)C)[C@]1(OC(C)=O)CO[C@@H]1C[C@@H]2O (stereo partly drawn)	51.6	8.7	?	-0.1	-4.2	47.7	nt	nt

Screening data as filed in PubChem.
